Published values gathered from unrelated publications.
Lines come from different studies, so protocols differ.
Target: Tyrosine-protein kinase receptor UFO (AXL, Homo sapiens, UniProt P30530)
Residues used in one study (P30530 26-894): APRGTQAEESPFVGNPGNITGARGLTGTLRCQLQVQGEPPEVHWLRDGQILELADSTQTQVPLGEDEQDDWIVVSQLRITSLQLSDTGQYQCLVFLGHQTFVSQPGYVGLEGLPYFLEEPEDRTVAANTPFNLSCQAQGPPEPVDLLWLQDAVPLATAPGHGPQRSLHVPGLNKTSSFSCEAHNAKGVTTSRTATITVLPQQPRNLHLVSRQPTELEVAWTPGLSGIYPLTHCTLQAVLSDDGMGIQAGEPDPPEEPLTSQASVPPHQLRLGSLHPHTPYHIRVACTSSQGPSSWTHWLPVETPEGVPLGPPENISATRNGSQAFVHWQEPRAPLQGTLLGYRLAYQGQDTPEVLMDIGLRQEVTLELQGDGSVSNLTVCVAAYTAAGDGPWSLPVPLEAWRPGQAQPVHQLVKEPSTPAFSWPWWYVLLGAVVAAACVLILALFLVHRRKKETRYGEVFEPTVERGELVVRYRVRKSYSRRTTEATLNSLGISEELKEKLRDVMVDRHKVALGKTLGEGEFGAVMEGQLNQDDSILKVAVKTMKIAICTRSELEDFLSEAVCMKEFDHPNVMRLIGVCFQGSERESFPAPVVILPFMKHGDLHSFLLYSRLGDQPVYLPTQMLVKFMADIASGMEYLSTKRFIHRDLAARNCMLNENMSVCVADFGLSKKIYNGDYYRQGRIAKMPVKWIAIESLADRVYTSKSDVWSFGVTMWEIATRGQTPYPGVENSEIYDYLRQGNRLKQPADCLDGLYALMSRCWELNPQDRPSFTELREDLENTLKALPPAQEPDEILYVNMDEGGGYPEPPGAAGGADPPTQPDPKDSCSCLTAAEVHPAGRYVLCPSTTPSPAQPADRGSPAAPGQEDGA

For `F[C@@H]1CCN(c2nccc(-c3cnn4ncccc34)n2)C1`, the remaining binding was 87% (binding; 1 µM).
With `O=C(c1ccc(Nc2nccc(-c3cc4ccccc4s3)n2)cc1)N1CCC(N2CCCC2)CC1` the remaining binding was 33% (binding; competition with immobilised ligand; 1 µM).
For `CCCCN(CCCC)C(=O)CN1C[C@H](c2cc(OC)c3c(c2)OCO3)[C@@H](C(=O)O)[C@@H]1CC(C)(C)CCC`, the remaining binding was 100% (cell-free assay; competition with immobilised ligand; 1 µM).
`CN(C)c1nccc(-c2cnn3ncccc23)n1` has a remaining binding of 100% (binding; 1 µM).
`C[C@@H]1CN(c2ccc3ncc(-c4ccc5[nH]nc(C6CC6)c5c4)n3n2)C[C@H](C)O1` gave a remaining binding of 60% (binding; competition with immobilised ligand; 0.5 µM).
With `O=C(NCCCN1CCOCC1)c1ccc(Nc2ncc(Cl)c(-c3ccc(Cl)s3)n2)cc1` the remaining binding was 76% (binding; competition with immobilised ligand; 1 µM).
With `C[C@@H]1CCN(c2nccc(-c3cnn4ncccc34)n2)C1` the remaining binding was 86% (binding; 1 µM).
For `CC(=O)N1CCC(c2ccc(C(=O)NC3=NCCN3)cc2C(F)(F)F)CC1`, the remaining binding was 100% (cell-free assay; competition with immobilised ligand; 1 µM).
With `N#Cc1ccccc1CSc1nnc2c(n1)[nH]c1ccccc12` the remaining binding was 65% (binding; competition with immobilised ligand; 10 µM).
`NS(=O)(=O)c1cc(NC(=O)C2(c3ccccc3Cl)CC2)ccc1Oc1cccc(Cl)c1` gave a remaining binding of 89% (cell-free assay; competition with immobilised ligand; 1 µM).
For `COc1ccnn2ncc(-c3ccnc(N(C)C)n3)c12`, the remaining binding was 100% (binding; 1 µM).
For `c1ccc(N2CCN(Cc3nc4ccccc4[nH]3)CC2)nc1`, the remaining binding was 100% (binding; competition with immobilised ligand; 1 µM).
The remaining binding of `CNC(=O)[C@@H]1CC[C@@H](n2c(-c3ccc4cnccc4c3)nc3ccc(C(=O)NCc4cccc(C(N)=O)c4)cc32)C1` is reported as 99% (binding; competition with immobilised ligand; 1 µM).
With `CN(C)c1nccc(-c2cnc3ncccn23)n1` the remaining binding was 100% (binding; 1 µM).
With `C[C@@H](c1cccc(C#N)c1)n1cc(Cl)cc(C(N)=O)c1=N` the remaining binding was 100% (cell-free assay; competition with immobilised ligand; 1 µM).
With `O=C(NCCCN1CCOCC1)c1ccc(Nc2nccc(-c3cc4ccccc4s3)n2)cc1` the remaining binding was 38% (binding; competition with immobilised ligand; 1 µM).
`Cc1nccc(COC(=O)N2C[C@@H]3[C@@H](CNC(=O)c4ccc5[nH]nnc5c4)[C@@H]3C2)n1` has a remaining binding of 88% (cell-free assay; competition with immobilised ligand; 1 µM).
With `N[C@@H]1CCN(c2nccc(-c3cnn4ncccc34)n2)C1` the remaining binding was 100% (binding; 1 µM).
The remaining binding of `C[C@@H](c1ccc(-n2cnc3c(N)ncnc32)cc1)N1CCc2nn(C)c(Cc3ccccc3)c2C1=O` is reported as 100% (binding; competition with immobilised ligand; 0.1 µM).
The remaining binding of `CCOC(=O)c1cc2cc(-c3cc(C(=O)NCc4ccc(C(=O)O)cc4)nn3C)ccc2[nH]1` is reported as 89% (cell-free assay; competition with immobilised ligand; 0.1 µM).
`COc1cnc(Nc2cccc(S(N)(=O)=O)c2)nc1N1CCN(c2ccccc2)CC1` gave a remaining binding of 68% (binding; competition with immobilised ligand; 1 µM).
For `CC(C)(C)c1ccc(-c2nc(CBr)nn2-c2cccc(O)c2)cc1`, the remaining binding was 84% (cell-free assay; competition with immobilised ligand; 10 µM).
For `C=CC(=O)N1CCC(C(=O)NCC(=O)N2CCN(c3nc(-c4cnc(N)nc4C(F)F)nc(N4CCOCC4)n3)CC2)CC1`, the remaining binding was 97% (binding; competition with immobilised ligand; 1 µM).
`O=C(Nc1c[nH]nc1C(=O)NC1CCNCC1)c1cc(F)cc(F)c1` gave a remaining binding of 100% (binding; competition with immobilised ligand; 1 µM).
